Experimental data reported in ChEMBL document CHEMBL2331408, “Discovery and structure-activity relationships of pyrrolone antimalarials” (J Med Chem, 2013).
Each block holds one compound with its values, some of them ahead of it.

Tests used:
[1] = test system: Liver; experiment: Intrinsic clearance in mouse liver microsomes at 1 uM by LC/MS analysis; assay type: ADME, Microsome; settings: microsomes, 1 µM
Procedure, shortened: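 Mouse hepatic microsomes; in vitro intrinsic clearance from compound degradation during incubation, expressed as μL/min/mg.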

[2] = Drug metabolism in mouse liver microsomes assessed as mono-oxygenation at 1 uM by LC/MS analysis; assay type: ADME, Microsome
[3] = Drug metabolism in mouse liver microsomes assessed as bis-oxygenation at 1 uM by LC/MS analysis; assay type: ADME, Microsome
[4] = Partition coefficient, log D of the compound at pH 7.4 by HPLC analysis; assay type: physicochemical; settings: octanol/water
Procedure, shortened: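 LogD at pH 7.4 measured with a chromatographic gLogD technique.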

[5] = Drug metabolism in mouse liver microsomes assessed as glucuronide metabolite formation at 1 uM by LC/MS analysis; assay type: ADME, Microsome
[6] = Drug metabolism in mouse liver microsomes assessed as O-demethylation at 1 uM by LC/MS analysis; assay type: ADME, Microsome
[7] = test system: Liver microsomes; experiment: Drug metabolism in rat liver microsomes at 1 uM by LC/MS analysis; assay type: ADME, Microsome
[8] = Drug metabolism in mouse liver microsomes at 1 uM by LC/MS analysis; assay type: ADME, Microsome
[9] = test system: Liver microsomes; experiment: Drug metabolism in human liver microsomes at 1 uM by LC/MS analysis; assay type: ADME, Microsome
[10] = Plasma clearance in Sprague-Dawley rat at 1 mg/kg, iv; assay type: ADME, organism-based; set-up: dose 1 mg/kg, route intravenous
Procedure, shortened: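 Male Sprague–Dawley rats given a nominal 1 mg/kg iv dose as a solution in aqueous vehicle containing 40% (v/v) propylene glycol. Plasma concentration–time profiles were measured, with each profile the average of n = 2 rats. Plasma clearance was derived from the iv profile.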

[11] = test system: Rattus norvegicus; experiment: Oral bioavailability in Sprague-Dawley rat at 19 mg/kg; assay type: ADME, organism-based; settings: in vivo
[12] = Cmax in Sprague-Dawley rat at 19 mg/kg, po; assay type: ADME, organism-based; set-up: dose 19 mg/kg, route oral; settings: in vivo
[13] = Volume of distribution at steady state in Sprague-Dawley rat at 1 mg/kg, iv; assay type: ADME, organism-based; set-up: dose 1 mg/kg, route intravenous; settings: in vivo, read-out: Vdss
Procedure, shortened: (§1)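 Male Sprague–Dawley rats, single iv dose as solution in aqueous vehicle with 40% (v/v) propylene glycol; serial plasma concentrations, profiles averaged from n = 2 rats; urine collected for unchanged drug. Half-life, steady-state volume of distribution and plasma clearance taken from plasma concentration–time profiles.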

[14] = Apparent terminal half life in Sprague-Dawley rat at 1 mg/kg, iv; assay type: ADME, organism-based; set-up: dose 1 mg/kg, route intravenous; settings: in vivo, read-out: betat1/2(app) (converted); procedure, shortened: as §1
[15] = test system: Liver microsomes; experiment: Intrinsic clearance in human liver microsomes at 1 uM by LC/MS analysis; assay type: ADME, Microsome
[16] = test system: Liver microsomes; experiment: Intrinsic clearance in rat liver microsomes at 1 uM by LC/MS analysis; assay type: ADME, Microsome
[17] = test system: Liver microsomes; experiment: Half life in rat liver microsomes; assay type: ADME, Microsome
[18] = test system: Liver; experiment: Half life in mouse liver microsomes; assay type: ADME, Microsome
[19] = test system: Liver microsomes; experiment: Half life in human liver microsomes; assay type: ADME, Microsome
[20] = in vivo; settings: Sprague-Dawley, rat, po, 19 mg/kg
[21] = Drug degradation assessed as reactivity with reduced glutathione ethyl ester; assay type: physicochemical
[22] = test system: Liver microsomes; experiment: Drug metabolism in rat liver microsomes assessed as mono-oxygenation at 1 uM by LC/MS analysis; assay type: ADME, Microsome
[23] = test system: Rattus norvegicus; experiment: Oral bioavailability in Sprague-Dawley rat at 20 mg/kg; assay type: ADME, organism-based; settings: in vivo
[24] = test system: Rattus norvegicus; experiment: Bioavailability in Sprague-Dawley rat at 19 mg/kg, ip; assay type: ADME, organism-based; settings: in vivo
[25] = Volume of distribution at steady state in Sprague-Dawley rat at […], iv; assay type: ADME, organism-based; set-up: dose 4.5 mg/kg, route intravenous; settings: in vivo, read-out: Vdss
[26] = Cmax in Sprague-Dawley rat at 19 mg/kg, ip; assay type: ADME, organism-based; set-up: dose 19 mg/kg, route intraperitoneal; settings: in vivo
[27] = Cmax in Sprague-Dawley rat at 20 mg/kg, po; assay type: ADME, organism-based; set-up: dose 20 mg/kg, route oral; settings: in vivo
[28] = Drug excretion in Sprague-Dawley rat urine at 19 mg/kg, ip; assay type: ADME, organism-based; set-up: dose 19 mg/kg, route intraperitoneal; settings: read-out: Drug excretion
Procedure, shortened: (§2)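 Male Sprague–Dawley rats, nominal 20 mg/kg (19 mg/kg actual ip), given po as an aqueous HPMC suspension or ip as a suspension in aqueous vehicle with 10% DMSO; percentage of the dose excreted unchanged in urine was measured; n = 2 rats per profile.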

[29] = Plasma clearance in Sprague-Dawley rat at […], iv; assay type: ADME, organism-based; set-up: dose 4.5 mg/kg, route intravenous
[30] = Drug excretion in Sprague-Dawley rat urine at […], iv; assay type: ADME, organism-based; set-up: dose 4.5 mg/kg, route intravenous; settings: read-out: Drug excretion
[31] = Drug excretion in Sprague-Dawley rat urine at 20 mg/kg, po; assay type: ADME, organism-based; set-up: dose 20 mg/kg, route oral; settings: read-out: Drug excretion; procedure, shortened: as §2
[32] = Apparent terminal half life in Sprague-Dawley rat at 19 mg/kg, ip; assay type: ADME, organism-based; set-up: dose 19 mg/kg, route intraperitoneal; settings: in vivo, read-out: betat1/2(app) (converted)
[33] = Apparent terminal half life in Sprague-Dawley rat at 20 mg/kg, po; assay type: ADME, organism-based; set-up: dose 20 mg/kg, route oral; settings: in vivo, read-out: betat1/2(app) (converted)
[34] = Apparent terminal half life in Sprague-Dawley rat at […], iv; assay type: ADME, organism-based; set-up: dose 4.5 mg/kg, route intravenous; settings: in vivo, read-out: betat1/2(app) (converted)
[35] = Drug excretion in iv dosed rat urine assessed as glutathione adduct level; assay type: ADME, organism-based; settings: in vivo
[36] = in vivo; settings: Sprague-Dawley, rat, ip, 19 mg/kg
[37] = in vivo; settings: Sprague-Dawley, rat, po, 20 mg/kg

Structure (SMILES): CCOC(=O)C1=C(C)N/C(=C/c2ccn(-c3ccc(C(F)(F)F)cc3)c2)C1=O
Microsomal intrinsic clearance (CLint) [1]: 140 µL/min/mg | Drug metabolism [2]: Active

Structure (SMILES): CCOC(=O)C1=C(C)N/C(=C/c2cc(C)n(-c3ccc(Cl)cc3)c2C)C1=O
Microsomal intrinsic clearance (CLint) [1]: 72 µL/min/mg | logD [4]: 3.4

Structure (SMILES): CCOC(=O)C1=C(C)N/C(=C/c2cc(C)n(-c3ccc(OC)cc3)c2C)C1=O
Microsomal intrinsic clearance (CLint) [1]: 54 µL/min/mg | logD [4]: 3 | Drug metabolism [2]: Active

Structure (SMILES): CCOC(=O)C1=C(C)N/C(=C/c2cc(C)n(-c3ccc(N(C)C)cc3)c2C)C1=O
Microsomal intrinsic clearance (CLint) [1]: 56 µL/min/mg | logD [4]: 3.4 | Drug metabolism [6]: Active

Structure (SMILES): CCOC(=O)C1=C(C)N/C(=C/c2cc(C)n(-c3ccc(C(F)(F)F)cc3)c2C)C1=O
Microsomal intrinsic clearance (CLint) [1]: 53 µL/min/mg | logD [4]: 3.4 | Drug metabolism [7]: Not Active | Drug metabolism [8]: Not Active | Drug metabolism [9]: Not Active | clearance [10]: 1.32 L/h/kg | F [11]: 4% | Cmax [12]: 0.19 µM | Vd [13]: 19 L/kg | half-life [14]: 87 h | CLH [15]: 49 µL/min/mg | CLH [16]: 31 µL/min/mg | t1/2 [17]: 0.933 h | t1/2 [18]: 0.548 h | t1/2 [19]: 0.583 h | Tmax [20]: 1.67 h

Structure (SMILES): CCOC(=O)C1=C(C)N/C(=C/c2cc(C)n(-c3ccccc3C(F)(F)F)c2C)C1=O
logD [4]: […] | Stability [21]: Stable | Drug metabolism [8]: Not Active | Drug metabolism [22]: Active | Drug metabolism [9]: Not Active | F [23]: 6% | F [24]: 45.7% | Vd [25]: […] | Cmax [26]: […] | Cmax [27]: […] | dose excreted [28]: 0.01% | clearance [29]: […] | dose excreted [30]: […] | dose excreted [31]: […] | half-life [32]: […] | half-life [33]: […] | half-life [34]: […] | Drug excretion [35]: Not Active | Drug metabolism [2]: Active | CLH [15]: […] | CLH [16]: […] | t1/2 [17]: […] | t1/2 [18]: […] | t1/2 [19]: […] | Tmax [36]: 0.25 h | Tmax [37]: […]

Results, then the compound that gave them:

Microsomal intrinsic clearance (CLint) [1]: 140 µL/min/mg | Drug metabolism [2]: Active
Structure (SMILES): CCOC(=O)C1=C(C)N/C(=C/c2cc(CC)n(-c3ccccc3C(F)(F)F)c2CC)C1=O

Microsomal intrinsic clearance (CLint) [1]: 86 µL/min/mg | Drug metabolism [3]: Active | Drug metabolism [2]: Active
Structure (SMILES): CC1=C(C(=O)OC(C)(C)C)C(=O)/C(=C\c2cc(C)n(-c3ccccc3C(F)(F)F)c2C)N1

Microsomal intrinsic clearance (CLint) [1]: 560 µL/min/mg
Structure (SMILES): CC1=C(C(=O)OCc2ccccc2)C(=O)/C(=C\c2cc(C)n(-c3ccccc3C(F)(F)F)c2C)N1

Microsomal intrinsic clearance (CLint) [1]: 22 µL/min/mg | logD [4]: 5.8 | Drug metabolism [5]: Active
Structure (SMILES): CC1=C(C(=O)O)C(=O)/C(=C\c2cc(C)n(-c3ccccc3C(F)(F)F)c2C)N1

Microsomal intrinsic clearance (CLint) [1]: 23 µL/min/mg
Structure (SMILES): CC1=CC(=O)/C(=C\c2cc(C)n(-c3ccccc3C(F)(F)F)c2C)N1

Drug metabolism [2]: Active
Structure (SMILES): CC1=C(C(N)=O)C(=O)/C(=C\c2cc(C)n(-c3ccccc3C(F)(F)F)c2C)N1

Microsomal intrinsic clearance (CLint) [1]: 62 µL/min/mg | logD [4]: 3.4
Structure (SMILES): CCOC(=O)C1=C(C)N/C(=C/c2cc(C)n(-c3ccc(Br)cc3)c2C)C1=O

Microsomal intrinsic clearance (CLint) [1]: 97 µL/min/mg | logD [4]: 3.4
Structure (SMILES): CCOC(=O)C1=C(C)N/C(=C/c2cc(C)n(-c3cccc(C(F)(F)F)c3)c2C)C1=O

Microsomal intrinsic clearance (CLint) [1]: 77 µL/min/mg | logD [4]: 3 | Drug metabolism [2]: Active
Structure (SMILES): CCOC(=O)C1=C(C)N/C(=C/c2cc(C)n(-c3ccc(F)cc3F)c2C)C1=O
